ChEMBL document CHEMBL5058577, “EUbOPEN Chemogenomics Library 2 (Multiplex)” (2022)

Tested on: Fibroblast
Assay: Multiplex assay against human fibroblast
Assay type: toxicity, cell-based
How it was run: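 Four dyes were applied at seeding to live cells: Hoechst33342, BioTracker Green Microtubule Cytoskeleton Dye, MitoTracker Red and Annexin V Alexa Fluor 680. Imaging after compound addition used a CQ1 microscope at 37°C and 5% CO2. CellPathfinder machine-learning gating then sorted cells into Hoechst high-intensity objects or normal cells, normal cells into healthy, pyknosed or fragmented nuclei, and pyknosed cells into mitotic or apoptotic, with tubulin, mitochondrial-mass and membrane-permeability phenotypes given as per cents of healthy-nucleus cells.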

[1] = 12 h, 1 µM, compound concentration 1 uM, replicate 1
[2] = 12 h, 1 µM, compound concentration 1 uM, replicate 2
[3] = 12 h, 10 µM, compound concentration 10 uM, replicate 1
[4] = 12 h, 10 µM, compound concentration 10 uM, replicate 2
[5] = 24 h, 1 µM, compound concentration 1 uM, replicate 1
[6] = 24 h, 1 µM, compound concentration 1 uM, replicate 2
[7] = 24 h, 10 µM, compound concentration 10 uM, replicate 1
[8] = 24 h, 10 µM, compound concentration 10 uM, replicate 2
[9] = 48 h, 1 µM, compound concentration 1 uM, replicate 1
[10] = 48 h, 1 µM, compound concentration 1 uM, replicate 2
[11] = 48 h, 10 µM, compound concentration 10 uM, replicate 1
[12] = 48 h, 10 µM, compound concentration 10 uM, replicate 2

Oc1c(CN2CCN(c3ccccn3)CC2)cc(Cl)c2cccnc12
Population Apoptotic (%) [1]: 73%
Population Fragmented Nuclei (%) [1]: 17%
Population Healthy Nuclei (%) [1]: 68%
Population Hoechst High Intensity Objects (%) [1]: 4%
Population Membrane Permeable-Phenotype (%) [1]: 1%
Population Mitochondria Different-Phenotype (%) [1]: 0%
Population Mitotic Cells (%) [1]: 26%
Population Normal (%) [1]: 95%
Population Pyknosed Nuclei (%) [1]: 14%
Population Tubulin-Different-Phenotype (%) [1]: 27%
Total Cell Count [1]: 168
Population Apoptotic (%) [2]: 57%
Population Fragmented Nuclei (%) [2]: 27%
Population Healthy Nuclei (%) [2]: 54%
Population Hoechst High Intensity Objects (%) [2]: 5%
Population Membrane Permeable-Phenotype (%) [2]: 8%
Population Mitochondria Different-Phenotype (%) [2]: 6%
Population Mitotic Cells (%) [2]: 42%
Population Normal (%) [2]: 94%
Population Pyknosed Nuclei (%) [2]: 18%
Population Tubulin-Different-Phenotype (%) [2]: 43%
Total Cell Count [2]: 152
Population Apoptotic (%) [3]: 41%
Population Fragmented Nuclei (%) [3]: 17%
Population Healthy Nuclei (%) [3]: 54%
Population Hoechst High Intensity Objects (%) [3]: 5%
Population Membrane Permeable-Phenotype (%) [3]: 0%
Population Mitochondria Different-Phenotype (%) [3]: 25%
Population Mitotic Cells (%) [3]: 58%
Population Normal (%) [3]: 94%
Population Pyknosed Nuclei (%) [3]: 27%
Population Tubulin-Different-Phenotype (%) [3]: 67%
Total Cell Count [3]: 130
Population Apoptotic (%) [4]: 33%
Population Fragmented Nuclei (%) [4]: 25%
Population Healthy Nuclei (%) [4]: 58%
Population Hoechst High Intensity Objects (%) [4]: 2%
Population Membrane Permeable-Phenotype (%) [4]: 2%
Population Mitochondria Different-Phenotype (%) [4]: 9%
Population Mitotic Cells (%) [4]: 66%
Population Normal (%) [4]: 97%
Population Pyknosed Nuclei (%) [4]: 16%
Population Tubulin-Different-Phenotype (%) [4]: 62%
Total Cell Count [4]: 131
Population Apoptotic (%) [5]: 50%
Population Fragmented Nuclei (%) [5]: 19%
Population Healthy Nuclei (%) [5]: 67%
Population Hoechst High Intensity Objects (%) [5]: 3%
Population Membrane Permeable-Phenotype (%) [5]: 0%
Population Mitochondria Different-Phenotype (%) [5]: 3%
Population Mitotic Cells (%) [5]: 50%
Population Normal (%) [5]: 96%
Population Pyknosed Nuclei (%) [5]: 13%
Population Tubulin-Different-Phenotype (%) [5]: 30%
Total Cell Count [5]: 174
Population Apoptotic (%) [6]: 45%
Population Fragmented Nuclei (%) [6]: 29%
Population Healthy Nuclei (%) [6]: 56%
Population Hoechst High Intensity Objects (%) [6]: 5%
Population Membrane Permeable-Phenotype (%) [6]: 8%
Population Mitochondria Different-Phenotype (%) [6]: 7%
Population Mitotic Cells (%) [6]: 55%
Population Normal (%) [6]: 94%
Population Tubulin-Different-Phenotype (%) [6]: 47%
Total Cell Count [6]: 153
Population Apoptotic (%) [7]: 89%
Population Fragmented Nuclei (%) [7]: 26%
Population Healthy Nuclei (%) [7]: 46%
Population Hoechst High Intensity Objects (%) [7]: 0%
Population Membrane Permeable-Phenotype (%) [7]: 1%
Population Mitochondria Different-Phenotype (%) [7]: 15%
Population Mitotic Cells (%) [7]: 10%
Population Normal (%) [7]: 100%
Population Pyknosed Nuclei (%) [7]: 27%
Population Tubulin-Different-Phenotype (%) [7]: 57%
Total Cell Count [7]: 139
Population Apoptotic (%) [8]: 56%
Population Fragmented Nuclei (%) [8]: 35%
Population Healthy Nuclei (%) [8]: 41%
Population Hoechst High Intensity Objects (%) [8]: 2%
Population Mitochondria Different-Phenotype (%) [8]: 11%
Population Mitotic Cells (%) [8]: 43%
Population Normal (%) [8]: 97%
Population Pyknosed Nuclei (%) [8]: 22%
Population Tubulin-Different-Phenotype (%) [8]: 68%
Total Cell Count [8]: 134
Population Apoptotic (%) [9]: 54%
Population Fragmented Nuclei (%) [9]: 17%
Population Healthy Nuclei (%) [9]: 67%
Population Hoechst High Intensity Objects (%) [9]: 5%
Population Membrane Permeable-Phenotype (%) [9]: 1%
Population Mitochondria Different-Phenotype (%) [9]: 1%
Population Mitotic Cells (%) [9]: 45%
Population Normal (%) [9]: 94%
Population Pyknosed Nuclei (%) [9]: 14%
Population Tubulin-Different-Phenotype (%) [9]: 35%
Total Cell Count [9]: 158
Population Apoptotic (%) [10]: 70%
Population Fragmented Nuclei (%) [10]: 25%
Population Healthy Nuclei (%) [10]: 66%
Population Hoechst High Intensity Objects (%) [10]: 0%
Population Membrane Permeable-Phenotype (%) [10]: 4%
Population Mitochondria Different-Phenotype (%) [10]: 4%
Population Mitotic Cells (%) [10]: 30%
Population Normal (%) [10]: 99%
Population Pyknosed Nuclei (%) [10]: 7%
Population Tubulin-Different-Phenotype (%) [10]: 37%
Total Cell Count [10]: 137
Population Apoptotic (%) [11]: 85%
Population Fragmented Nuclei (%) [11]: 31%
Population Healthy Nuclei (%) [11]: 32%
Population Hoechst High Intensity Objects (%) [11]: 2%
Population Membrane Permeable-Phenotype (%) [11]: 0%
Population Mitochondria Different-Phenotype (%) [11]: 9%
Population Mitotic Cells (%) [11]: 14%
Population Normal (%) [11]: 97%
Population Pyknosed Nuclei (%) [11]: 35%
Population Tubulin-Different-Phenotype (%) [11]: 38%
Total Cell Count [11]: 137
Population Apoptotic (%) [12]: 78%
Population Fragmented Nuclei (%) [12]: 34%
Population Healthy Nuclei (%) [12]: 41%
Population Membrane Permeable-Phenotype (%) [12]: 1%
Population Mitochondria Different-Phenotype (%) [12]: 7%
Population Mitotic Cells (%) [12]: 21%
Population Pyknosed Nuclei (%) [12]: 24%
Population Tubulin-Different-Phenotype (%) [12]: 65%

CCOc1c2c(c(OCC)c3ncccc13)CN(c1ccc(CS(=O)(=O)NC(=O)Cc3ccccc3OC)cc1C)C2=O
Population Apoptotic (%) [1]: 44%
Population Fragmented Nuclei (%) [1]: 15%
Population Healthy Nuclei (%) [1]: 68%
Population Hoechst High Intensity Objects (%) [1]: 0%
Population Membrane Permeable-Phenotype (%) [1]: 1%
Population Mitochondria Different-Phenotype (%) [1]: 3%
Population Mitotic Cells (%) [1]: 55%
Population Normal (%) [1]: 99%
Population Pyknosed Nuclei (%) [1]: 15%
Population Tubulin-Different-Phenotype (%) [1]: 23%
Total Cell Count [1]: 120
Population Apoptotic (%) [2]: 38%
Population Fragmented Nuclei (%) [2]: 37%
Population Healthy Nuclei (%) [2]: 42%
Population Hoechst High Intensity Objects (%) [2]: 4%
Population Membrane Permeable-Phenotype (%) [2]: 8%
Population Mitochondria Different-Phenotype (%) [2]: 2%
Population Mitotic Cells (%) [2]: 61%
Population Normal (%) [2]: 95%
Population Pyknosed Nuclei (%) [2]: 19%
Population Tubulin-Different-Phenotype (%) [2]: 62%
Total Cell Count [2]: 111
Population Apoptotic (%) [3]: 35%
Population Fragmented Nuclei (%) [3]: 15%
Population Healthy Nuclei (%) [3]: 63%
Population Hoechst High Intensity Objects (%) [3]: 1%
Population Membrane Permeable-Phenotype (%) [3]: 1%
Population Mitochondria Different-Phenotype (%) [3]: 6%
Population Mitotic Cells (%) [3]: 64%
Population Normal (%) [3]: 98%
Population Pyknosed Nuclei (%) [3]: 21%
Population Tubulin-Different-Phenotype (%) [3]: 27%
Total Cell Count [3]: 161
Population Apoptotic (%) [4]: 21%
Population Fragmented Nuclei (%) [4]: 19%
Population Healthy Nuclei (%) [4]: 50%
Population Hoechst High Intensity Objects (%) [4]: 3%
Population Membrane Permeable-Phenotype (%) [4]: 7%
Population Mitochondria Different-Phenotype (%) [4]: 8%
Population Mitotic Cells (%) [4]: 78%
Population Normal (%) [4]: 96%
Population Pyknosed Nuclei (%) [4]: 29%
Population Tubulin-Different-Phenotype (%) [4]: 54%
Total Cell Count [4]: 146
Population Apoptotic (%) [5]: 56%
Population Fragmented Nuclei (%) [5]: 13%
Population Healthy Nuclei (%) [5]: 67%
Population Hoechst High Intensity Objects (%) [5]: 3%
Population Membrane Permeable-Phenotype (%) [5]: 2%
Population Mitochondria Different-Phenotype (%) [5]: 3%
Population Mitotic Cells (%) [5]: 43%
Population Normal (%) [5]: 96%
Population Pyknosed Nuclei (%) [5]: 18%
Population Tubulin-Different-Phenotype (%) [5]: 23%
Total Cell Count [5]: 127
Population Apoptotic (%) [6]: 46%
Population Fragmented Nuclei (%) [6]: 37%
Population Healthy Nuclei (%) [6]: 32%
Population Hoechst High Intensity Objects (%) [6]: 2%
Population Membrane Permeable-Phenotype (%) [6]: 18%
Population Mitotic Cells (%) [6]: 53%
Population Normal (%) [6]: 97%
Population Pyknosed Nuclei (%) [6]: 29%
Population Tubulin-Different-Phenotype (%) [6]: 69%
Total Cell Count [6]: 104
Population Apoptotic (%) [7]: 42%
Population Fragmented Nuclei (%) [7]: 17%
Population Healthy Nuclei (%) [7]: 66%
Population Hoechst High Intensity Objects (%) [7]: 3%
Population Membrane Permeable-Phenotype (%) [7]: 1%
Population Mitochondria Different-Phenotype (%) [7]: 2%
Population Mitotic Cells (%) [7]: 57%
Population Normal (%) [7]: 96%
Population Pyknosed Nuclei (%) [7]: 15%
Population Tubulin-Different-Phenotype (%) [7]: 19%
Total Cell Count [7]: 171
Population Fragmented Nuclei (%) [8]: 25%
Population Healthy Nuclei (%) [8]: 49%
Population Hoechst High Intensity Objects (%) [8]: 4%
Population Membrane Permeable-Phenotype (%) [8]: 5%
Population Normal (%) [8]: 95%
Population Pyknosed Nuclei (%) [8]: 25%
Population Tubulin-Different-Phenotype (%) [8]: 50%
Total Cell Count [8]: 142
Population Apoptotic (%) [9]: 57%
Population Fragmented Nuclei (%) [9]: 18%
Population Healthy Nuclei (%) [9]: 66%
Population Hoechst High Intensity Objects (%) [9]: 3%
Population Membrane Permeable-Phenotype (%) [9]: 1%
Population Mitochondria Different-Phenotype (%) [9]: 3%
Population Mitotic Cells (%) [9]: 42%
Population Normal (%) [9]: 96%
Population Pyknosed Nuclei (%) [9]: 15%
Population Tubulin-Different-Phenotype (%) [9]: 26%
Total Cell Count [9]: 128
Population Apoptotic (%) [10]: 66%
Population Fragmented Nuclei (%) [10]: 47%
Population Healthy Nuclei (%) [10]: 40%
Population Hoechst High Intensity Objects (%) [10]: 5%
Population Membrane Permeable-Phenotype (%) [10]: 5%
Population Mitochondria Different-Phenotype (%) [10]: 7%
Population Mitotic Cells (%) [10]: 33%
Population Normal (%) [10]: 94%
Population Pyknosed Nuclei (%) [10]: 12%
Population Tubulin-Different-Phenotype (%) [10]: 72%
Total Cell Count [10]: 105
Population Apoptotic (%) [11]: 71%
Population Fragmented Nuclei (%) [11]: 16%
Population Healthy Nuclei (%) [11]: 63%
Population Hoechst High Intensity Objects (%) [11]: 7%
Population Membrane Permeable-Phenotype (%) [11]: 1%
Population Mitochondria Different-Phenotype (%) [11]: 2%
Population Mitotic Cells (%) [11]: 28%
Population Normal (%) [11]: 92%
Population Pyknosed Nuclei (%) [11]: 20%
Population Tubulin-Different-Phenotype (%) [11]: 20%
Total Cell Count [11]: 171
Population Apoptotic (%) [12]: 29%
Population Fragmented Nuclei (%) [12]: 34%
Population Healthy Nuclei (%) [12]: 45%
Population Hoechst High Intensity Objects (%) [12]: 9%
Population Membrane Permeable-Phenotype (%) [12]: 7%
Population Mitochondria Different-Phenotype (%) [12]: 5%
Population Mitotic Cells (%) [12]: 70%
Population Normal (%) [12]: 90%
Population Tubulin-Different-Phenotype (%) [12]: 51%
Total Cell Count [12]: 131
